The source of these data is ChEMBL document CHEMBL1149612, “Synthesis and antiproliferative activity of clausine E, mukonine, and koenoline bioisosteres” (Bioorg Med Chem, 2007).

pIC50: −log10 of the molar value.

Test [1] concerns SW48. In words: Cell cycle arrest in SW48 cells by accumulation at G2/M phase at 100 uM after 72 hrs. It counts as functional, Homo sapiens. The method in brief:
(§1)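 Colorectal cells given 100 µM compound for 72 h. Afterwards 10^6 cells/mL were resuspended in propidium iodide solution and held overnight at 4 °C, then run on flow cytometry. Doublets and aggregates were gated out on FL2-area/FL2-width before calculating the percentage of cells in G1, S and G2/M phases.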

The subject of test [2] is HCT-116. In words: Cell cycle arrest in HCT116 cells by accumulation at G2/M phase at 100 uM after 72 hrs. Type of test: functional, Homo sapiens. In outline: as §1
In test [3] the test system is HCT-116. In words: Antiproliferative activity against human HCT116 cells after 72 hrs. To be noted: HCT-116, 72 h. It counts as functional, cell-based. In outline:
(§2)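 Asynchronously growing cells seeded at 5 × 10^3 cells/well and held 24 h in medium, then exposed to drug for 72 h; MTT reagent (5 mg/mL stock) added. Growth taken as absorbance of treated wells as percent of untreated controls. IC50 is the dose giving 50% growth inhibition versus untreated cells. Five separate experiments, each in triplicate; mean ± SD.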

The subject of test [4] is SW48. In words: Cell cycle arrest in SW48 cells by accumulation at S phase at 100 uM after 72 hrs. Type of test: functional, Homo sapiens. In outline:
as §1

The test system of test [5] is SW48. In words: Antiproliferative activity against human SW48 cells after 72 hrs. Type of test: functional, cell-based. Conditions: SW48, 72 h. In outline: as §2
The subject of test [6] is SW480. In words: Antiproliferative activity against human SW480 cells after 72 hrs. It counts as functional, cell-based. To be noted: SW480, 72 h. In outline: as §2
Test [7] deals with SW480. In words: Cell cycle arrest in SW480 cells by accumulation at S phase at 100 uM after 72 hrs. Type of test: functional, Homo sapiens. In outline: as §1
For test [8], the system named is SW48. In words: Cell cycle arrest in SW48 cells by accumulation at G1 phase at 100 uM after 72 hrs. It counts as functional, Homo sapiens. The method in brief:
as §1

Test [9] has as its system HCT-116. In words: Cell cycle arrest in HCT116 cells by accumulation at G1 phase at 100 uM after 72 hrs. Type of test: functional, Homo sapiens. The method in brief: as §1
The subject of test [10] is SW480. In words: Cell cycle arrest in SW480 cells by accumulation at G2/M phase at 100 uM after 72 hrs. It counts as functional, Homo sapiens. The method in brief: as §1
Test [11] deals with SW480. In words: Cell cycle arrest in SW480 cells by accumulation at G1 phase at 100 uM after 72 hrs. Type of test: functional, Homo sapiens. The method in brief:
as §1

A further test deals with MCF7. In words: Antiproliferative activity against human MCF7 cells after 72 hrs. Type of test: functional, cell-based. To be noted: MCF7, 72 h. The method in brief:
as §2

In test [12] the test system is HCT-116. In words: Cell cycle arrest in HCT116 cells by accumulation at S phase at 100 uM after 72 hrs. Type of test: functional, Homo sapiens. The method in brief: as §1
Test [13] is described as follows: Antiproliferative activity against human Mes-sa cells after 72 hrs. Type of test: functional, cell-based. In outline:
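Cells seeded at 5 × 10^3 cells/well and allowed 24 h in medium before compound addition. Exposure lasted 72 h, followed by MTT read-out. Growth was expressed as absorbance relative to untreated controls, and IC50 was taken as the dose giving 50% growth inhibition. Five separate experiments were run, each in triplicate, reported as mean ± SD.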

The term pIC50 denotes the IC50 on a negative log10 scale, so that one unit is a factor of ten. Low values mean a large IC50, high ones a small IC50. As for `COC(=O)c1cc(O)c2[nH]c3ncccc3c2c1`, the Activity is 18.7% in the test with SW48 [1]; 14.3% in the test on HCT-116 [2]; 18.9% in the test with SW48 [4]; 26.5% in the test with SW480 [7]; 62.4% with SW48 [8]; 56.6% in the test with HCT-116 [9]. The Activity was determined as 14.7% with SW480 [10], 58.7% with SW480 [11] and 29.1% in the test with HCT-116 [12]. For the same compound, the pIC50 is 5.15 with HCT-116 [3]; 5.05 with SW48 [5]; 5.06 with SW480 [6]; 4.96 in the test with MCF7; 4.80 in test [13].

Turning to `COC(=O)c1cc(OC)c2[nH]c3ncccc3c2c1`, the Activity stood at 18.1% in the test on SW48 [1]; 16.4% with HCT-116 [2]; 23% in the test with SW48 [4]; 27.3% with SW480 [7]; 59% with SW48 [8]; 52.6% with HCT-116 [9]. Further, the results for the Activity in the test on SW480 [10], in the test with SW480 [11] and in the test with HCT-116 [12] were 11.9%, 60.7% and 31%, respectively. Also, the pIC50 in the test with HCT-116 [3] was 5.07; with SW48 [5], 5.25; in the test with SW480 [6], 5.33; with MCF7, 5.36; in [13], 3.84.

On to `COc1cc(CO)cc2c1[nH]c1ncccc12`, for which the Activity is given as 32.4% in the test on SW48 [1]; 29.3% in the test with HCT-116 [2]; 9.7% in the test with SW48 [4]; 33% with SW480 [7]; 57.4% in the test with SW48 [8]; 53.3% in the test with HCT-116 [9]. The Activity in the test with SW480 [10] is 14.7%; in the test with SW480 [11] it was 52.3%; in the test on HCT-116 [12], 17.4%. Further, the pIC50 with HCT-116 [3] was 4.44; in the test on SW48 [5] it was 4.68; in the test with SW480 [6], 4.20; in the test on MCF7 it was 4.24; in test [13], 4.19.

Regarding `COC(=O)c1cc(O)c2[nH]c3ccccc3c2c1` [CLAUSINE E], the Activity in the test with SW48 [1] worked out at 21.9%; in the test on HCT-116 [2] it was 28%; in the test with SW48 [4], 12.5%; with SW480 [7], 17.5%; with SW48 [8], 65.6%; with HCT-116 [9], 60%. For the same compound, the Activity with SW480 [10] stood at 25.7%; with SW480 [11], 59.9%; in the test with HCT-116 [12], 12.1%. The pIC50 in the test on HCT-116 [3] is 5.72; in the test on SW48 [5] it was 4.68; in the test with SW480 [6] it was 5.32; in the test on MCF7 it was 6.22; in test [13], 4.46.

Consider `O=c1[nH]cc(F)c(=O)[nH]1` [FLUOROURACIL], for which the pIC50 in the test with HCT-116 [3] was 5.55; in the test on SW48 [5] it was 5.28; in the test on SW480 [6] it was 5.46; in the test with MCF7 it was 6.52.

With `COC(=O)c1cc(OC)c2[nH]c3ccccc3c2c1` [MUKONINE], the Activity is 9% in the test with SW48 [1]; 11.7% in the test with HCT-116 [2]; 14.1% with SW48 [4]; 33.8% in the test on SW480 [7]; 76.7% in the test on SW48 [8]; 70.8% in the test with HCT-116 [9]. In addition, the Activity was determined as 10.3% in the test with SW480 [10], 55.8% with SW480 [11] and 17.4% in the test on HCT-116 [12]. In addition, the pIC50 in the test on HCT-116 [3] was 4.37; in the test on SW48 [5] it was 4.21; in the test with SW480 [6] it was 4.14; with MCF7, 4.52; in [13], 4.10.
